# Bioassay records from PubChem.
# HSF1 activator: increases HSF-1 driven luciferase reporter signal; NIH3T3-HGL HSF-1 luciferase reporter, MG132, 8 h; 100% = twice DMSO control signal; activation, % at 9 µM; 300,000 tested, 1.7% active; AID 504408;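 active = mean replicate activation of at least 50% with a set share of replicates each reaching 50%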;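 also: 0% = median of the neutral control wells and 100% = twice that signal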
# HSF1 inh: HSF1 inhibition; NIH3T3-HGL HSE-luciferase, MG132-induced, luminescence 8 h; hits give low values; activity change, negative = inhibition, % at 7.5 µM (by protocol); 300,000 tested, 0.77% active; AID 2098;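 active = more than half of replicate wells show activity change below -50%, luminescence cut by over half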;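 also: luciferase reports HSF-1 transcriptional activity via heat shock element; 0% = median of DMSO wells and -100% = zero luminescence signal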
# PHOSPHO1 block: PHOSPHO1 (human) inhibition; AID 1565; recombinant PHOSPHO1, absorbance phosphatase assay; inhibition, % at 13.3 µM; 290,000 tested, 1.1% active; Q8TCT1; in the data active = inhibition above about 60%
# Target sequence (Q8TCT1 whole entry, looked up): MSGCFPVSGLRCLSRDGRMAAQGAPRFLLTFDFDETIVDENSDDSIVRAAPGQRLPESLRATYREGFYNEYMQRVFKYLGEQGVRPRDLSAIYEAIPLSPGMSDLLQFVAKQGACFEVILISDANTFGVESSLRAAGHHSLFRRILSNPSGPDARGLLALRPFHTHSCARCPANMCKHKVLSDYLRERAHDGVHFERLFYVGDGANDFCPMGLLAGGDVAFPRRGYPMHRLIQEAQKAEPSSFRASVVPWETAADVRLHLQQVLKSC
# HCV core dimer: HCV core protein dimerization inhibition. TR-FRET GST/Flag-core106 dimerization, 1536-well. inhibition, % at 5 µM. 300,000 tested, 0.33% active;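 active = inhibition above the mean of all tested compounds plus 3 SD, set per screening campaign, cut at about 45% in these data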
#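 Assay system – GST-tagged and Flag-tagged HCV core protein residues 1-106 · Quantity – core106 proteins, GST 13.5 nM and Flag 17 nM · Benchmarks – unlabelled core106 and no-GST-core106 wells · Read-out basis – percent inhibition of core106 dimerization signal · Detection – time-resolved FRET, ex 340 nm, em 617 and 671 nm · Schedule – 4 h at 22.5 °C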
# ALR inh: human ALR oxidase inhibition via reduced H2O2 | 290,000 tested, 3.8% active | inhibition, % (concentration not given with the values) | P55789 | purified ALR, DTT oxidation, H2O2 HRP-luminol luminescence;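 active = mean replicate inhibition above about 79%, with every replicate also reaching it, limit read from the data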
# Target sequence (P55789 whole entry, looked up): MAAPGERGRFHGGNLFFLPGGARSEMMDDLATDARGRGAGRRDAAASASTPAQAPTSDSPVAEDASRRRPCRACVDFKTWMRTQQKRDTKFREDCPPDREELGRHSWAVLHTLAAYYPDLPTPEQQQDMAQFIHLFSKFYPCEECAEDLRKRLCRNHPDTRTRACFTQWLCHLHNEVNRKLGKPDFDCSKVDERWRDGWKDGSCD
# AI-2 QS modul: Vibrio harveyi AI-2 quorum sensing modulation; Vibrio harveyi JMH597 AI-2 luminescence/OD600 ratio, 9 h; hits give low values; strain lacks LuxN and CqsS sensors; 0 = neutral-control median; activity change, % at 7.5 µM; 300,000 tested, 0.4% active; AID 2094; in the data active = activity change below about -75%, passing the limit was not always enough;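 also: luminescence divided by OD600 gain over 9 h not by final OD600 alone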
# Active calls of the source: *; ? = inconclusive; · = no result given. An excerpt weighted towards active compounds, which were near 6.8% of everything screened.
SMILES,HSF1 activator,HSF1 inh,PHOSPHO1 block,HCV core dimer,ALR inh,AI-2 QS modul
COc1cccc(-c2nc(CS(=O)(=O)CC(=O)Nc3ccccc3C)c(C)o2)c1,16.7,6.2,11.9,7.6,-2.3,30.7
COc1ccc(C(=O)/C=C/c2ccc3c(c2)OCCO3)cc1,-3.3,-8.0,-16.6,2.6,95.2*,-51.8
Cc1ccc(NC(=O)c2ccc([N+](=O)[O-])cc2Cl)nc1,52.2*,13.6,-17.4,-1.0,-21.6,-1.5
Nc1ccc([N+](=O)[O-])cc1C(=O)NNC(=O)c1ccco1,1.8,-3.5,41.6,-3.3,3.0,9.8
c1ccc(-c2csc(Nc3ccccn3)n2)cc1,81.5*,49.0,9.2,6.9,14.1,·
O=C(Nc1nccs1)C1CCN(S(=O)(=O)c2c(Cl)cccc2Cl)CC1,-6.1,1.5,-3.7,5.5,-0.9,32.0
Cc1cccc(OCC(=O)Nc2ccc(CN3CCOCC3)cc2)c1C,5.9,3.3,-12.4,-3.8,0.6,20.0
Cc1cccc(NS(=O)(=O)c2ccc(C(=O)NCC3CCCO3)cc2)c1C (stereo not given),-7.2,-3.6,60.6*,4.8,9.3,20.4
CCOC(=O)C(=O)Nc1ccc(F)cc1,-6.1,5.5,13.0,1.9,-1.0,7.2
O=C(O)c1cccc(N/N=C/c2ccc(OC(F)(F)F)cc2)c1,-58.6,-56.0*,·,-6.0,4.3,19.2
Nc1ccc(Br)c2cccnc12,29.9,22.5,36.8,0.2,-9.9,-6.5
CCCCCn1nc(C(=O)N(CC(C)C)c2c(N)n(CCCC)c(=O)[nH]c2=O)c2ccccc2c1=O,10.2,-0.2,·,0.5,1.6,15.4
CCN(CC(=O)Nc1ccccc1C(F)(F)F)C(=O)CCOc1ccc(C)cc1,-3.4,-3.7,·,1.6,·,22.8
COc1ccc(C(=O)CSC2=C(C#N)C3(CCCCC3)C(C#N)=C(N)N2)cc1,26.6,24.3,11.2,3.7,87.2*,21.6
COc1cc(/C=N/N2CCCCC2)cc([N+](=O)[O-])c1O,-14.4,-14.2,19.5,-13.0,98.4*,29.6
CCCCc1ccc(NC(=O)CSc2nnc(C)c(=O)n2N)cc1,16.8,6.9,62.8*,-20.9,?,-30.2
CCN1C(=O)/C(=C\N2CCCCCC2)SC1=S,67.3*,47.6,1.8,-1.3,-2.4,-32.6
COc1ccc2[nH]c(=O)c(CN(C(=O)c3ccccn3)C3CCCCC3)cc2c1,10.3,-8.6,16.3,-3.8,99.0*,0.9
O=[N+]([O-])/C(C(Cl)=C(Cl)Cl)=C(/Sc1ccccc1)N1CCCCC1,25.1,2.9,51.9,-0.2,92.2*,8.5
COC(=O)c1ccc(N2C(=O)CC(Sc3n[nH]c(C)n3)C2=O)cc1 (stereo not given),-4.7,-3.3,84.9*,27.3,·,59.8
CC(=O)NC(c1ccco1)c1ccc2cccnc2c1O (stereo not given),-14.9,-3.8,-15.0,-3.8,6.4,-19.6
CC(Sc1ccccc1)C(=O)NN=C1CCCCCC1 (stereo not given),6.5,-5.5,-0.9,4.5,-9.7,18.8
Cc1ccc(-c2nc(CS(=O)CC(=O)NC(C)CCc3ccccc3)c(C)o2)cc1 (stereo not given),27.5,8.2,27.9,2.3,93.0*,22.3
Cc1ccnc(Nc2nc(-c3ccc(F)cc3)cs2)c1,80.4*,44.2,19.2,-8.7,-10.6,·
O=[N+]([O-])c1ccc(CSc2nnc(-c3cccnc3)o2)cc1,15.5,7.3,35.6,·,2.9,-58.6
SMILES,HSF1 activator,HSF1 inh,PHOSPHO1 block,HCV core dimer,ALR inh,AI-2 QS modul
O=C(CCC(=O)N(CC(=O)NC1CCCCC1)Cc1cccs1)Nc1ccccn1,-12.3,0.0,11.4,2.9,0.8,-10.0
CCOc1ccc(-n2c(-c3ccccc3)c[n+]3c2CCC3)cc1,-27.0,-17.3,42.8,0.2,-15.0,6.0
Nc1c(N(CCC2=CCCCC2)C(=O)c2ccccc2F)c(=O)[nH]c(=O)n1Cc1ccccc1,·,·,·,·,-1.3,·
c1ccc(CNC2=NCCCCC2)cc1,-30.9,-15.9,9.6,0.0,-4.3,-0.6
NC(=O)c1ncc(C(F)(F)F)cc1Oc1cccnc1,5.6,0.0,-19.6,2.0,3.3,15.7
CN1CCN(c2ccc(NC(=O)c3cccc(S(=O)(=O)N4CCCC4)c3)cc2)CC1,·,·,·,·,-5.7,·
CCN(c1ccc(NC(=O)COC(=O)c2ccc3ccccc3n2)cc1)C(C)C,-1.6,-8.5,-32.1,-0.8,96.0*,17.9
CCCC(C)NS(=O)(=O)c1ccc(OC)c(C)c1 (stereo not given),-7.8,2.4,6.3,0.4,34.2,7.2
COc1ccc(N2CCN(C3CC(=O)N(C)C3=O)CC2)cc1 (stereo not given),-0.4,-2.3,-25.3,-1.7,45.0,4.7
Cc1cc(C)c(C(=O)N2CCCC(Nc3ccc(C)c(C)c3)C2)o1 (stereo not given),35.0,12.2,52.8,-7.0,99.3*,4.9
O=C(N/N=C/c1ccc[nH]1)c1ccc(COc2cccc3cccnc23)cc1,-73.9,-68.6*,10.5,3.4,·,19.2
Cc1nccn1CC(=O)O,13.5,-0.3,-33.3,-2.0,-6.9,-0.7
S=c1[nH]nc(Nc2ccccc2Cl)s1,0.9,-2.1,67.7*,-3.9,·,6.3
CSCCC(NC(=O)OCc1ccccc1)C(=O)NCc1cccnc1 (stereo not given),3.7,-7.9,-18.7,·,-5.1,8.6
Cc1cccc(-n2c(CNC(=O)Cc3ccccc3)n[nH]c2=S)c1,-8.4,-0.3,-42.3,-5.6,11.8,31.3
Cc1cc(C)c(C(CC(=O)c2cccs2)C(C#N)C#N)c(C)c1 (stereo not given),122.5*,84.7,5.9,4.2,·,7.4
COc1ccc(NC(=S)Nc2ccc3cn[nH]c3c2)cc1,-44.1,-31.4,19.2,-4.0,99.7*,-9.2
O=C(CSc1nc2ccccc2s1)N1CCCCC1,27.7,9.9,42.2,-0.7,99.5*,33.9
O=C1SC(c2ccccc2)=C/C1=C\N1CCCCC1,15.5,3.3,-25.8,-6.8,94.9*,5.8
CC1CCC2C(C1)c1sc(=O)[nH]c1SC2(C)C (stereo not given),-26.6,-5.6,7.1,4.5,97.8*,25.3
CCC1(C)Cc2c(C#N)c(N)sc(=S)c2CO1 (stereo not given),-3.5,-5.8,89.7*,-21.0,0.8,16.4
Clc1ccc(-n2ncc3c(NCCN4CCOCC4)ncnc32)cc1,-58.4,-53.7*,-2.4,1.6,17.3,6.4
O=C(CNC(=O)c1ccc2c(c1)OCCO2)N/N=C/c1ccc(O)cc1O,8.9,-3.3,-0.8,-12.7,27.2,4.6
CCN(CC)c1ccc(NC(=O)C2CCCN(S(=O)(=O)c3cnc[nH]3)C2)c(C)c1 (stereo not given),10.2,-4.2,2.7,-6.4,100.8*,30.5
COc1ccccc1N1CCN(C(CNS(=O)(=O)c2ccccc2)c2ccccc2)CC1 (stereo not given),56.7*,6.3,6.9,2.7,0.2,20.5
